Results: ChEMBL document CHEMBL4350962, “Expanding the Chemical Space of Withaferin A by Incorporating Silicon To Improve Its Clinical Potential on Human Ovarian Carcinoma Cells” (J Med Chem, 2019)
Active and inactive are the calls of the source. No cut-off for these calls is given here.

How the values were obtained:
A2780 = assay: Antiproliferative activity against cisplatin-sensitive human A2780 cells measured after 96 hrs by MTT assay; type: functional, cell-based; settings: for IC50: A2780, 96 h
In short: (§1)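 Cells kept in DMEM or RPMI 1640 with 10% FBS and 5% penicillin-streptomycin at 37 °C, 5% CO2, seeded at 1 x 10⁴ cells/mL and left 24 h to adhere. Compounds or vehicle added over a concentration range for 96 h, then MTT 4 h; formazan dissolved in DMSO, absorbance read at 540 nm relative to control. IC50 given as mean ± SD of three independent experiments in duplicate.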

Homo sapiens = species: Homo sapiens; assay: (§2) Antiproliferative activity against cisplatin-resistant human A2780/CP70 cells measured after 96 hrs by MTT assay; type: functional; in short: as §1
[1] = as §2; type: functional; settings: A2780/CP70, 96 h; in short: as §1
ARPE-19 = assay: Cytotoxicity against human ARPE19 cells measured after 96 hrs by MTT assay; type: cell-based; settings: ARPE-19, 96 h; in short: as §1
[2] = Selectivity index, ratio of IC50 for human ARPE19 cells to IC50 for cisplatin-sensitive human A2780 cells; type: toxicity; settings: ARPE19 cells versus cisplatin-sensitive A2780 cells, read-out: Ratio IC50
[3] = Selectivity index, ratio of IC50 for human ARPE19 cells to IC50 for cisplatin-resistant human A2780/CP70 cells; type: toxicity; settings: ARPE19 cells versus cisplatin-resistant A2780/CP70 cells, read-out: Ratio IC50

SMILES	Activity (A2780)	Activity (Homo sapiens)	IC50 (A2780)	IC50 [1]	IC50 (ARPE-19)	selectivity ratio [2]	selectivity ratio [3]
CCCCCC[Si](CCCCCC)(CCCCCC)OCC1=C(C)C[C@H]([C@@H](C)[C@H]2CC[C@H]3[C@@H]4C[C@H]5O[C@]56[C@@H](O)C=CC(=O)[C@]6(C)[C@H]4CC[C@]23C)OC1=O	inactive	inactive					
CC1=C(CO)C(=O)O[C@@H]([C@@H](C)[C@H]2CC[C@H]3[C@@H]4C[C@H]5O[C@]56[C@@H](O)C=CC(=O)[C@]6(C)[C@H]4CC[C@]23C)C1 [WITHAFERIN A]			32.7 nM	32 nM	37 nM	1.1	1.2
CC1=C(CO[Si](C)(C)C(C)C)C(=O)O[C@@H]([C@@H](C)[C@H]2CC[C@H]3[C@@H]4C[C@H]5O[C@]56[C@@H](O)C=CC(=O)[C@]6(C)[C@H]4CC[C@]23C)C1			34 nM	35 nM	6500 nM	191	186
CCCCCCCC[Si](C)(C)OCC1=C(C)C[C@H]([C@@H](C)[C@H]2CC[C@H]3[C@@H]4C[C@H]5O[C@]56[C@@H](O[Si](C)(C)CCCCCCCC)C=CC(=O)[C@]6(C)[C@H]4CC[C@]23C)OC1=O			1.5 nM	24.9 nM	318 nM	212	12.8
CC1=C(CO[Si](c2ccccc2)(c2ccccc2)C(C)(C)C)C(=O)O[C@@H]([C@@H](C)[C@H]2CC[C@H]3[C@@H]4C[C@H]5O[C@]56[C@@H](O)C=CC(=O)[C@]6(C)[C@H]4CC[C@]23C)C1			46 nM	29 nM	2300 nM	49.9	79.1
C=C[Si](C)(C)OCC1=C(C)C[C@H]([C@@H](C)[C@H]2CC[C@H]3[C@@H]4C[C@H]5O[C@]56[C@@H](O[Si](C)(C)C=C)C=CC(=O)[C@]6(C)[C@H]4CC[C@]23C)OC1=O			33 nM	27.5 nM	92 nM	2.8	3.4
CCCC[Si](CCCC)(CCCC)OCC1=C(C)C[C@H]([C@@H](C)[C@H]2CC[C@H]3[C@@H]4C[C@H]5O[C@]56C(=O)C=CC(=O)[C@]6(C)[C@H]4CC[C@]23C)OC1=O			53 nM	> 100 nM	617 nM	11.6	
CC1=C(CO[Si](C)(C)c2ccccc2)C(=O)O[C@@H]([C@@H](C)[C@H]2CC[C@H]3[C@@H]4C[C@H]5O[C@]56C(=O)C=CC(=O)[C@]6(C)[C@H]4CC[C@]23C)C1			59 nM	> 100 nM	2300 nM	39.1	
CC[Si](CC)(CC)OCC1=C(C)C[C@H]([C@@H](C)[C@H]2CC[C@H]3[C@@H]4C[C@H]5O[C@]56C(=O)C=CC(=O)[C@]6(C)[C@H]4CC[C@]23C)OC1=O			35 nM	20 nM	1870 nM	53.5	93.5
CC1=C(CO[Si](C(C)C)(C(C)C)C(C)C)C(=O)O[C@@H]([C@@H](C)[C@H]2CC[C@H]3[C@@H]4C[C@H]5O[C@]56C(=O)C=CC(=O)[C@]6(C)[C@H]4CC[C@]23C)C1			35 nM	35 nM	37.5 nM	1.1	1.1
CCCC[Si](CCCC)(CCCC)OCC1=C(C)C[C@H]([C@@H](C)[C@H]2CC[C@H]3[C@@H]4C[C@H]5O[C@]56[C@@H](O)C=CC(=O)[C@]6(C)[C@H]4CC[C@]23C)OC1=O			27 nM	22 nM	260 nM	9.6	11.8
CC1=C(CO[Si](C)(c2ccccc2)c2ccccc2)C(=O)O[C@@H]([C@@H](C)[C@H]2CC[C@H]3[C@@H]4C[C@H]5O[C@]56[C@@H](O)C=CC(=O)[C@]6(C)[C@H]4CC[C@]23C)C1			22 nM	28.3 nM	70 nM	3.2	2.5
CC1=C(CO[Si](C)(C)C(C)C)C(=O)O[C@@H]([C@@H](C)[C@H]2CC[C@H]3[C@@H]4C[C@H]5O[C@]56[C@@H](O)[C@@H](n5ccnc5)CC(=O)[C@]6(C)[C@H]4CC[C@]23C)C1			20 nM	19 nM	52 nM	2.6	2.7
CCC[Si](CCC)(CCC)OCC1=C(C)C[C@H]([C@@H](C)[C@H]2CC[C@H]3[C@@H]4C[C@H]5O[C@]56[C@@H](O)C=CC(=O)[C@]6(C)[C@H]4CC[C@]23C)OC1=O			32 nM	3.6 nM	30 nM	0.9	8.3
